Assay [1] addresses T1, Histone deacetylase 1 (Homo sapiens, UniProt Q13547). The assay is described as follows: Inhibition of recombinant human full length HDAC1 expressed in baculovirus infected Sf9 insect cells using biotinylated lysine 9 acetylated histone H3 (1 to 21 residues) as substrate incubated for 5 mins followed by substrate addition measured after 60 mins by HTRF assay. Background: TR-FRET usually uses a lanthanide donor and a delayed reading to cut background.

The subject of a further assay is HCT-116. The assay is described as follows: Antiproliferative activity against human HCT116 cells after 72 hrs by SRB assay. It counts as functional, cell-based. To be noted: HCT-116, 72 h.
For assay [2], the target named is T2, Hepatocyte growth factor receptor (Homo sapiens, UniProt P08581). The assay is described as follows: Inhibition of recombinant human His-tagged c-Met cytoplasmic domain (956 to 1390 residues) expressed in baculovirus expression system using poly (Glu,Tyr)4:1 as substrate after 60 mins by spectrophotometric analysis.
For another assay, the system named is EBC-1. The assay is described as follows: Antiproliferative activity against human EBC1 cells after 72 hrs by SRB assay. It counts as functional, cell-based. To be noted: EBC-1, 72 h.
In assay [3] the target is T1, Histone deacetylase 1. The assay is described as follows: Inhibition of HDAC1 in human EBC1 cells assessed as increase in p21 levels at 0.01 to 10 uM after 24 hrs by Western blot analysis. Format: cell-based. An outline of the steps: (§1)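 Intact EBC-1 cells were treated with the compound at several concentrations for 24 h. Protein levels were then read by immunoblotting with specific antibodies.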

Assay [4] concerns the target T1, Histone deacetylase 1. The assay is described as follows: Potency index, ratio of chidamide IC50 to compound IC50 for recombinant human full length HDAC1 expressed in baculovirus infected Sf9 insect cells.
The target of assay [5] is T2, Hepatocyte growth factor receptor. The assay is described as follows: Inhibition of c-MET in human EBC1 cells assessed as decrease in Erk1/2 phosphorylation at Thr202/Tyr204 residues after 24 hrs by Western blot analysis. Format: cell-based. A digest of the protocol: as §1
In general terms: Immunoblotting shows a protein as a band on a membrane.

For assay [6], the target named is T1, Histone deacetylase 1. Description: Inhibition of HDAC1 in human EBC1 cells assessed as increase in acetyl-Histone H3 levels at Lys9/Lys14 residues at 0.01 to 10 uM after 24 hrs by Western blot analysis. Format: cell-based. A digest of the protocol:
as §1

Assay [7] concerns the target T2, Hepatocyte growth factor receptor. The assay is described as follows: Inhibition of c-MET in human EBC1 cells assessed as decrease in Akt phosphorylation at Ser473 residues after 24 hrs by Western blot analysis. It counts as cell-based. An outline of the steps: as §1
Assay [8] has as its target T3, Protein deacetylase HDAC6 (Homo sapiens) (UniProt Q9UBN7).
T3 sequence (whole entry): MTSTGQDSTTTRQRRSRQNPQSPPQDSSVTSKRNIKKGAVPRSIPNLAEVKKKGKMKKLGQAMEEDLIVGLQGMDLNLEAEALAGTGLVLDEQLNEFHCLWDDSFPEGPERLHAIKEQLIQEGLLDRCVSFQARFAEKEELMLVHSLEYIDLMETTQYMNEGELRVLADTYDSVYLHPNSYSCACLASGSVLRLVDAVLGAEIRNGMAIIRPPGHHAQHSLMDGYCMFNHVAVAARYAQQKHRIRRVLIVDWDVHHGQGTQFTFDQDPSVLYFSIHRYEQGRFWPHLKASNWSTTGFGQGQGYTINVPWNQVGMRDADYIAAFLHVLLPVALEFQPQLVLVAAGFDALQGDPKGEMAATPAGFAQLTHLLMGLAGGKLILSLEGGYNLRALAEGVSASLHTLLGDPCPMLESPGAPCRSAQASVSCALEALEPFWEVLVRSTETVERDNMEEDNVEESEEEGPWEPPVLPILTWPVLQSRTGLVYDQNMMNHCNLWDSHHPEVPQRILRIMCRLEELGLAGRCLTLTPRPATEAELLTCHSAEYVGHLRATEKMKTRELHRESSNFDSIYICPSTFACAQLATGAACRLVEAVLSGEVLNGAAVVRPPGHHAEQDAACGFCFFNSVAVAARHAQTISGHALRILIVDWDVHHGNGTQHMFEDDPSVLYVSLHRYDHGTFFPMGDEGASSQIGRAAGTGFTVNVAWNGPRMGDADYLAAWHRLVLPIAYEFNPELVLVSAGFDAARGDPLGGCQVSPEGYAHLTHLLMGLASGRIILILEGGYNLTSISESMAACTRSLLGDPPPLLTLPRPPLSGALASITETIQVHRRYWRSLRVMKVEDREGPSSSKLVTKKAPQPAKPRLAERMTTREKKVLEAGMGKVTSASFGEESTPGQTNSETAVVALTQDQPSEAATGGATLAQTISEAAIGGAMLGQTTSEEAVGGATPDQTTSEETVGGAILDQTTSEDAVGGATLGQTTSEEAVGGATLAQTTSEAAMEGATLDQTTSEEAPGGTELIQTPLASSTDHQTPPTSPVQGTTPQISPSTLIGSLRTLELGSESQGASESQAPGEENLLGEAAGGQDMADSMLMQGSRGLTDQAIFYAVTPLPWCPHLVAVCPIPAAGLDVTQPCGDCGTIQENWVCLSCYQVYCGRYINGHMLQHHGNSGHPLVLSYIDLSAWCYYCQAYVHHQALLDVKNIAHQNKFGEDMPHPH
The assay is described as follows: Inhibition of HDAC6 in human EBC1 cells assessed as […] in acetyl alpha-tubulin level at Lys40 at 0.01 to 10 uM after 24 hrs by Western blot analysis. It counts as cell-based.

In assay [9] the target is T2, Hepatocyte growth factor receptor. The assay is described as follows: Inhibition of phosphorylation of c-MET at Tyr1234/1235 residues in human EBC1 cells after 24 hrs by Western blot analysis. Format: cell-based. A digest of the protocol:
as §1

Calls of active or inactive are those of the source. The calls are words filed in the database; no cut-off is given here.

One may read the IC50 as the point on the concentration scale where inhibition reaches its midpoint.

T2 sequence (P08581 whole entry, the tested form may be a part): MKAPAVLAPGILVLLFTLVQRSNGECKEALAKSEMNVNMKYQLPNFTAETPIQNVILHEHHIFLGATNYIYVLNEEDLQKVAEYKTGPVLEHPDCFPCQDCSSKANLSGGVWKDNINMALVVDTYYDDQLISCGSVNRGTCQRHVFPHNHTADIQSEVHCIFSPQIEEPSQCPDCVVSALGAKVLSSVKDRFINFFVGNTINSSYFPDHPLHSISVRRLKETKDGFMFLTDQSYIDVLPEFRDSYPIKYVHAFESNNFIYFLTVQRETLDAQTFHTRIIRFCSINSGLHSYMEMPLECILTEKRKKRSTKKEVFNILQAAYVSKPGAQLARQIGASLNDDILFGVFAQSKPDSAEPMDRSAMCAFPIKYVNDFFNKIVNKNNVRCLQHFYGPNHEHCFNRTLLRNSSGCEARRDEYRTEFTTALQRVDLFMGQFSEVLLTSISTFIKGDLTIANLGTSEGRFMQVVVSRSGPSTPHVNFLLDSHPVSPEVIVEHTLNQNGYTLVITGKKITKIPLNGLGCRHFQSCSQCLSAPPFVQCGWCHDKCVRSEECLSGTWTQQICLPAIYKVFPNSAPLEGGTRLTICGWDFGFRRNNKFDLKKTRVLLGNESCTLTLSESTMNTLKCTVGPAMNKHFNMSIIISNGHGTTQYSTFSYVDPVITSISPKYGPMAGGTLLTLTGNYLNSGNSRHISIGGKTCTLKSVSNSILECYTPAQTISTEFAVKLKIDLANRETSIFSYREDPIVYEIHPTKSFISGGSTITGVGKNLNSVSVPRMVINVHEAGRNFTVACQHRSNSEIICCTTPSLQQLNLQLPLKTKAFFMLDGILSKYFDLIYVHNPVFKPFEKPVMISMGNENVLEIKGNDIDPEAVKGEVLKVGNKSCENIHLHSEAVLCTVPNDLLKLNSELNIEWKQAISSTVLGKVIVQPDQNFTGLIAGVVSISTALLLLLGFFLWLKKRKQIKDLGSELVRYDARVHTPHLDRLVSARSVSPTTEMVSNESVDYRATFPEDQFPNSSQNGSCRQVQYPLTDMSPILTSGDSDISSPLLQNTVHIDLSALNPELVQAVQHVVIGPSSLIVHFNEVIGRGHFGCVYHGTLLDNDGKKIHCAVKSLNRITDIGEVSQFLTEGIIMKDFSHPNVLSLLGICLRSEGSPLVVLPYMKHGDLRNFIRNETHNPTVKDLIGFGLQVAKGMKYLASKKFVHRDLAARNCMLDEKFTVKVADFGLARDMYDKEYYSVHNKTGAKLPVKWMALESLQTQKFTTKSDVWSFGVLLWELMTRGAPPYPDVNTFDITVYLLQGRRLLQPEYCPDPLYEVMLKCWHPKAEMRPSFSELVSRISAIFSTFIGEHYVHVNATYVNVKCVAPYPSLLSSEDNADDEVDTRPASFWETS
T1 sequence (Q13547 whole entry, the tested form may be a part): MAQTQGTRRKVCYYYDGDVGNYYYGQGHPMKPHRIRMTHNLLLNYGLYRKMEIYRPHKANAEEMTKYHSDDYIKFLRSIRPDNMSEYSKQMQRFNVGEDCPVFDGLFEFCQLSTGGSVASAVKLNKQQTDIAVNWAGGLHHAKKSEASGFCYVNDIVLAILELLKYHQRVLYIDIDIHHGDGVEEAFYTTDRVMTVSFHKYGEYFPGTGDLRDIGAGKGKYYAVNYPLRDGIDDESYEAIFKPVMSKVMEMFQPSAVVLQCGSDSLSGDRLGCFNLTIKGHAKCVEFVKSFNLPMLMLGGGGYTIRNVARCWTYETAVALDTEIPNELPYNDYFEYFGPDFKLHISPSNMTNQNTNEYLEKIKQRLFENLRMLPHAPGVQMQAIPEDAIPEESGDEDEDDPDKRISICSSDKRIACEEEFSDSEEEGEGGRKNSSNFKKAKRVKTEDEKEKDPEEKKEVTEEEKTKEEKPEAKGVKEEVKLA

Take `Cn1cc(-c2ccc(=O)n(CCOc3ccnc4cc(Nc5ccc(C(=O)Nc6ccccc6N)nc5)ccc34)n2)cn1`: the IC50 at Histone deacetylase 1 [1] was 129 nM; with HCT-116 it was greater than 10000 nM; in assay [2], 3.7 nM; with EBC-1, 450 nM.

As to `Nc1cc(F)ccc1NC(=O)c1ccc(CNC(=O)/C=C/c2cccnc2)cc1` [TUCIDINOSTAT], the results for the IC50 in the assay on HCT-116 and in the assay on EBC-1 were 7800 nM and 2900 nM, respectively.

Consider `Cn1cc(-c2ccc(=O)n(CCOc3ccnc4cc(OCc5ccc(/C=C/C(=O)Nc6ccccc6N)cc5)ccc34)n2)cn1`, for which the IC50 on Histone deacetylase 1 [1] was greater than 1000 nM; with HCT-116, greater than 10000 nM; in assay [2], 1.1 nM; in the assay on EBC-1, 490 nM.

Turning to `Cn1cc(-c2ccc(=O)n(CCOc3ccnc4cc(OCc5ccc(C(=O)Nc6ccccc6N)cc5)ccc34)n2)cn1`, the IC50 was 156 nM on Histone deacetylase 1 [1], 1800 nM with HCT-116, 0.44 nM in [2] and 42 nM in the assay with EBC-1.

With `Cn1cc(-c2ccc(=O)n(CCOc3ccnc4cc(OCCCOc5ccc(C(=O)Nc6ccccc6N)nc5)ccc34)n2)cn1`, the inhibition result on Histone deacetylase 1 [3] and on Histone deacetylase 1 [6] was “Active” throughout. The IC50 on Histone deacetylase 1 [1] was found to be 38 nM; with HCT-116 it was 1300 nM; in assay [2], 0.71 nM; in the assay on EBC-1 it was 58 nM. The Ratio IC50 at Histone deacetylase 1 [4] was found to be 4. In addition, the inhibition result in assay [5], in assay [7] and in assay [9] was “Dose-dependent effect” throughout. For the same molecule, the inhibition result in [8] was “inactive”.

As for `Cn1cc(-c2ccc(=O)n(CCOc3ccnc4cc(C(=O)Nc5ccccc5N)ccc34)n2)cn1`, the IC50 at Histone deacetylase 1 [1] is greater than 1000 nM; in the assay with HCT-116, greater than 10000 nM; in assay [2], 37 nM; with EBC-1, greater than 10000 nM.

On to `O=c1ccc(-n2ccc3ccc(F)cc32)nn1CCOc1ccnc2cc(OCCCN3CCOCC3)ccc12`, for which the IC50 at Histone deacetylase 1 [1] was greater than 1000 nM; in the assay with HCT-116, greater than 10000 nM; in assay [2], 0.84 nM; in the assay on EBC-1 it was 60 nM.

On to `Cn1cc(-c2ccc(=O)n(CCOc3ccnc4cc(OCCCC(=O)NO)ccc34)n2)cn1`, for which the IC50 is greater than 1000 nM on Histone deacetylase 1 [1], greater than 10000 nM in the assay with HCT-116, 1 nM in [2] and 870 nM in the assay on EBC-1.

With `CC(=O)CCCCCOc1ccc2c(OCCn3nc(-c4cnn(C)c4)ccc3=O)ccnc2c1`, the IC50 was greater than 1000 nM at Histone deacetylase 1 [1], greater than 10000 nM in the assay on HCT-116, 1 nM in assay [2] and 25 nM in the assay on EBC-1.

With `Cn1cc(-c2ccc(=O)n(CCOc3ccnc4cc(OCCCCCC(=O)Nc5ccccc5N)ccc34)n2)cn1`, the IC50 on Histone deacetylase 1 [1] was determined as 221 nM; with HCT-116 it was 7000 nM; in assay [2] it was 0.96 nM; in the assay on EBC-1, 370 nM.

With `Cn1cc(-c2ccc(=O)n(CCOc3ccnc4cc(-c5ccc(C(=O)Nc6ccccc6N)s5)ccc34)n2)cn1`, the IC50 at Histone deacetylase 1 [1] is 467 nM; with HCT-116 it was greater than 10000 nM; in assay [2], 1.3 nM; in the assay with EBC-1, 120 nM.

Regarding `Cn1cc(-c2ccc(=O)n(CCOc3ccnc4cc(OCCCCCS)ccc34)n2)cn1`, the IC50 is 329 nM on Histone deacetylase 1 [1], greater than 10000 nM in the assay with HCT-116, 1.5 nM in assay [2] and 640 nM with EBC-1.

Consider `Cn1cc(-c2ccc(=O)n(CCOc3ccnc4cc(OCCCCCC(=O)NO)ccc34)n2)cn1`, for which the IC50 on Histone deacetylase 1 [1] was 216 nM; with HCT-116, greater than 10000 nM; in assay [2] it was 0.73 nM; in the assay on EBC-1, 460 nM.

Turning to `Cn1cc(-c2ccc(=O)n(CCOc3ccnc4cc(OCCCCC(=O)NO)ccc34)n2)cn1`, the IC50 at Histone deacetylase 1 [1] is greater than 1000 nM; with HCT-116 it was greater than 10000 nM; in [2], 0.96 nM; in the assay on EBC-1, 370 nM.

For the molecule `Cn1cc(-c2ccc(=O)n(CCOc3ccnc4cc(OCc5ccc(CCC(=O)Nc6ccccc6N)cc5)ccc34)n2)cn1`, the IC50 was greater than 1000 nM at Histone deacetylase 1 [1], greater than 10000 nM in the assay with HCT-116, 5.1 nM in [2] and 210 nM in the assay on EBC-1.

Turning to `CNC(=O)CCCCCOc1ccc2c(OCCn3nc(-c4cnn(C)c4)ccc3=O)ccnc2c1`, the half-inhibitory concentration (IC50) on Histone deacetylase 1 [1] was greater than 1000 nM; in the assay on HCT-116 it was greater than 10000 nM; in assay [2], 1.2 nM; in the assay with EBC-1, 79 nM.

As to `Cn1cc(-c2ccc(=O)n(CCOc3ccnc4cc(OCCCCCCC(=O)NO)ccc34)n2)cn1`, the IC50 on Histone deacetylase 1 [1] is 18 nM; with HCT-116 it was greater than 10000 nM; in [2], 0.54 nM; in the assay on EBC-1, 210 nM.

Turning to `Cn1cc(-c2ccc(=O)n(CCOc3ccnc4cc(OCc5ccc(/C=C/C(=O)Nc6ccccc6N)nc5)ccc34)n2)cn1`, the IC50 is 625 nM on Histone deacetylase 1 [1], 7900 nM with HCT-116, 0.63 nM in [2] and 46 nM in the assay on EBC-1.

The record behind these values is ChEMBL document CHEMBL4190329, “Design, Synthesis, and Biological Evaluation of the First c-Met/HDAC Inhibitors Based on Pyridazinone Derivatives” (ACS Med Chem Lett, 2017).
